Consider 5 molecules from ChEMBL document CHEMBL2176904, “Nonpeptidic lysosomal modulators derived from z-phe-ala-diazomethylketone for treating protein accumulation diseases” (ACS Med Chem Lett, 2012).

The structures appear in SMILES notation. Activity calls are given as the source filed them. No cut-off for these calls is given here. Where only a bound is given, the exact number is not on record here.

Usually inhibition stands for the change of the read-out against control, counted positive when it falls. Broadly, the IC50 is the concentration that gives 50% inhibition. A higher IC50 goes with lower potency.

Test [1] has as its system Hippocampus. Kind of test: Up-regulation of cathepsin-B level in lysosome of rat hippocampal slice cultures at 20 uM after 4 days by immunoblot analysis. Format: functional, tissue-based. The following applies: 10 uM, in the assay text read “10 uM” for “20 uM”. (In general: Immunoblotting shows a protein as a band on a membrane.)
Test [2] deals with T1, Cathepsin B (Homo sapiens, UniProt P07858). In words: Inhibition of cathepsin-B using Z-Arg-Arg AMC as substrate by fluorescence assay relative to control. Conditions: concentration not given here. In a few lines: (§1)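 Z-Arg-Arg AMC as fluorogenic substrate, compounds titrated. Mean fluorescence units ± SEM were normalized to percent of control. Percent inhibition and IC50 range were fitted by nonlinear regression with one-site competition equations. Untreated control activity was compared with the highest compound concentration by unpaired t test.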

The subject of test [3] is Hippocampus. Kind of test: Up-regulation of cathepsin-B level in lysosome of rat hippocampal slice cultures at 10 uM after 4 days by immunoblot analysis relative to PADK.
Test [4] concerns Hippocampus. In words: Up-regulation of cathepsin-D level in lysosome of rat hippocampal slice cultures at 10 uM after 4 days by immunoblot analysis relative to PADK.
The subject of test [5] is Hippocampus. In words: Up-regulation of cathepsin-B level in lysosome of rat hippocampal slice cultures at 3 to 10 uM after 4 days by immunoblot analysis in presence of brefeldin-A. The class given is functional, tissue-based. In outline: (§2)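 Organotypic hippocampal slice cultures from rat were treated daily with compound or vehicle. Cathepsin immunoreactivity was measured by immunoblot image analysis and reported as mean IOD ± SEM. Where stated, brefeldin A was co-present.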

Test [6] deals with T1, Cathepsin B. Kind of test: Inhibition of cathepsin-B using Z-Arg-Arg AMC as substrate by fluorescence assay. In a few lines: as §1
Test [7] relates to Hippocampus. In words: Up-regulation of cathepsin-D level in lysosome of rat hippocampal slice cultures at 3 to 10 uM after 4 days by immunoblot analysis. Format: functional, tissue-based. In a few lines:
as §2

Test [8] deals with Hippocampus. In words: Up-regulation of cathepsin-D level in lysosome of rat hippocampal slice cultures at 3 to 10 uM after 4 days by immunoblot analysis in presence of brefeldin-A. Format: functional, tissue-based. In outline:
as §2

The test system of test [9] is Hippocampus. Kind of test: Up-regulation of cathepsin-B level in lysosome of rat hippocampal slice cultures at 3 to 10 uM after 4 days by immunoblot analysis. Format: functional, tissue-based. In outline: as §2
Test [10] relates to Hippocampus. In words: Up-regulation of cathepsin-B level in lysosome of rat hippocampal slice cultures at 0.3 to 1 uM after 4 days by immunoblot analysis. The class given is functional, tissue-based. In a few lines: as §2
The subject of test [11] is Hippocampus. In words: Up-regulation of cathepsin-D level in lysosome of rat hippocampal slice cultures at 0.3 to 1 uM after 4 days by immunoblot analysis. Format: functional, tissue-based. In outline: as §2
The test system of test [12] is Mus musculus. In words: Reduction of 8 to 10-kDa oligomeric amyloid beta species in APPSwInd transgenic mouse 20Lms/2J hippocampal homogenates at 25 mg/kg, ip qd for 9 days relative to wild type mouse. Format: functional, organism-based. Also noted: dose 25 mg/kg. Conditions: Hippocampus.
Test [13] concerns Mus musculus. Kind of test: Increase of active form of cathepsin-B level in APPSwInd transgenic mouse 20Lms/2J hippocampal homogenates at 25 mg/kg, ip qd for 9 days relative to wild type mouse. Also noted: dose 25 mg/kg. Format: functional, organism-based. Conditions: Hippocampus.
The subject of test [14] is Mus musculus. In words: Inhibition of postsynaptic loss of GluR1 protein level in APPSwInd transgenic mouse 20Lms/2J hippocampal homogenates at 25 mg/kg, ip qd for 9 days relative to wild type mouse. Conditions: Hippocampus. Also noted: dose 25 mg/kg. Format: functional, organism-based.
The test system of test [15] is Mus musculus. Kind of test: Inhibition of presynaptic loss of amphiphysin-I protein level in APPSwInd transgenic mouse 20Lms/2J hippocampal homogenates at 25 mg/kg, ip qd for 9 days relative to wild type mouse. Conditions: Hippocampus.

Take `[N-]=[N+]=CC(=O)N(Cc1ccccc1)C[C@@H](O)[C@H](Cc1ccccc1)NC(=O)OCc1ccccc1`: the outcome in the test with Hippocampus [1] was Active. This molecule also displayed an inhibition against Cathepsin B [2] of 13%. Further, the “fold change (FC)” value in the test on Hippocampus [3] and with Hippocampus [4] was 2 throughout.

As to `C[C@H](NC(=O)[C@H](Cc1ccccc1)NC(=O)OCc1ccccc1)C(=O)C=[N+]=[N-]`, the result with Hippocampus [5] and in the test with Hippocampus [8] was inactive. At Cathepsin B [6], it took 9400 nM to reach half-maximal inhibition (IC50). Besides, the result in the test on Hippocampus [7] and in the test with Hippocampus [9] was Active. The molecule also came in with an inhibition at Cathepsin B [2] of 100%.

The molecule `CCCNC(=O)[C@H]1O[C@@H]1C(=O)N[C@H](C(=O)N1CCC[C@H]1C(=O)OC)[C@@H](C)CC` gave a 50% inhibitory concentration (IC50) against Cathepsin B [6] of 80 nM. At Cathepsin B [2], this molecule came in with an inhibition of 100%. The outcome in the test with Hippocampus [10] and with Hippocampus [11] was inactive.

At Cathepsin B [6], `N#[N+][CH-]C(=O)N(Cc1ccccc1)C[C@@H](O)[C@H](Cc1ccccc1)NC(=O)OCc1ccccc1` gave an IC50 of 2000 nM.

In the case of `CC(=O)N(Cc1ccccc1)C[C@@H](O)[C@H](Cc1ccccc1)NC(=O)OCc1ccccc1`, the outcome with Mus musculus [12], in the test on Hippocampus [1] and with Mus musculus [13] was Active. The molecule also displayed an IC50 at Cathepsin B [6] above 100000 nM. The molecule further had an inhibition against Cathepsin B [2] of 8%. The inhibition result with Mus musculus [14] and with Mus musculus [15] was “Active” throughout.
